In ChEMBL document CHEMBL1136925, “Structure-activity relationship of cyanine tau aggregation inhibitors” (J Med Chem, 2009):
Activity calls are given as the source filed them. No cut-off for these calls is given here.

Experiments:
[1] = Inhibition of His-tagged human recombinant 2N4R tau protein aggregation assessed as inhibition octadecyl sulphate-induced fibrillation by filter trap assay
[2] = species on record: Homo sapiens; test: Inhibition of His-tagged human recombinan2N4R tau protein aggregation assessed as inhibition octadecyl sulphate-induced fibrillation up to 10 uM by filter trap assay
[3] = system: Brain; test: Induction of apoptosis in human tau P301L mutant expressing JNPL3 transgenic mouse brain slice assessed as cleaved PARP1 after 7 days by densitometry; type: tissue-based; conditions: 168 h
How it was run: (§1)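 Cortex and hippocampus slices (400 μm) cut from postnatal day 10 JNPL3 mouse brain, cultured 14 days on membrane inserts in 25% serum medium, then dosed for 7 days. The contralateral hemisphere received DMSO vehicle (0.008% final) as within-animal control. Slices were sonicated in cold RIPA with protease/phosphatase inhibitors and spun 20,000g for 20 min at 4°C. Supernatant α-tubulin and cleaved PARP1 were immunoblotted and quantified by densitometry (n = 3), normalized to vehicle.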

[4] = species on record: Homo sapiens; test: Inhibition of human tau aggregation in human tau P301L mutant expressing JNPL3 transgenic mouse brain slices at 0.1 nM to 1 uM after 7 days; type: tissue-based
How it was run: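 Slices from postnatal day 10 JNPL3 mice were cultured 14 days, then exposed 7 days to compound (0.1 nM–1 μM). The contralateral hemisphere received DMSO (0.008%) as control. RIPA extracts were equalized for total protein, incubated in 1% sarkosyl for 30 min at room temperature, and spun 100,000g for 1 h at 20°C. The insoluble pellet was boiled in SDS buffer, immunoblotted with CP27 and quantified by densitometry (n = 3) relative to vehicle.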

[5] = species on record: Homo sapiens; test: Induction of human tau aggregation in human tau P301L mutant expressing JNPL3 transgenic mouse brain slices at >=300 nM
[6] = species on record: Homo sapiens; test: Inhibition of human tau aggregation in human tau P301L mutant expressing JNPL3 transgenic mouse brain slices at 100 nM
[7] = system: Brain; test: Induction of apoptosis in human tau P301L mutant expressing JNPL3 transgenic mouse brain slice assessed as change in alpha-tubulin level at 1 nM after 7 days by densitometry; type: tissue-based; conditions: 168 h, 0.001 µM; how it was run: as §1
[8] = species on record: Homo sapiens; test: Inhibition of His-tagged human recombinan2N4R tau protein aggregation assessed as inhibition octadecyl sulphate-induced fibrillation at 10 uM by filter trap assay

| Compound | IC50 [1] | other results |
| --- | --- | --- |
| CCN1/C(=C/C(C)=C/c2sc3ccccc3[n+]2CC)Sc2ccccc21.[I-] | 0.28 µM | Activity [3]: Non-toxic; Activity [4]: Active; Activity [5]: Active; Activity [6]: inactive; Activity [7]: Non-toxic |
| CC(/C=C1\Sc2ccccc2N1CCCS(=O)(=O)[O-])=C\c1sc2ccccc2[n+]1CCCS(=O)(=O)[O-].CC[n+]1ccccc1 | > 10 µM | – |
| CCN1/C(=C/C(C)=C/c2sc3c4ccccc4ccc3[n+]2CC)Sc2c1ccc1ccccc21 | 3.29 µM | – |
| CCN1/C(=C/C=C/c2sc3ccccc3[n+]2CC)Sc2ccccc21 | 0.96 µM | – |
| CCN1/C(=C/c2sc3ccccc3[n+]2CC)Sc2ccccc21 | 10 µM | – |
| CCN1/C(=C/C=C/c2oc3ccccc3[n+]2CC)Oc2ccccc21 | > 10 µM | Activity [8]: inactive |

Now from value to molecule, other results behind:

| IC50 [1] | Compound | other results |
| --- | --- | --- |
| > 10 µM | CCCCCCN1/C(=C/C=C/c2sc3ccccc3[n+]2CCCCCC)Sc2ccccc21 | Activity [2]: inactive |
| 2.57 µM | CCCN1/C(=C/C=C/C2=[N+](CCC)c3ccccc3C2(C)C)C(C)(C)c2ccccc21 | – |
| 2.15 µM | CCN1/C(=C/C=C/C=C/c2sc3ccccc3[n+]2CC)Sc2ccccc21 [DITHIAZANINE IODIDE] | – |
| 5 µM | CCN1/C(=C/C=C/C=C/C=C/c2sc3ccccc3[n+]2CC)Sc2ccccc21 | – |
| 0.29 µM | CCC(/C=C1\Sc2ccc(OC)cc2N1CCO)=C\c1sc2ccc(OC)cc2[n+]1CCO | – |
